Measurements from ChEMBL document CHEMBL1152725, “New potent imidazoisoquinolinone derivatives as anti-Trypanosoma cruzi agents: biological evaluation and structure-activity relationships” (Bioorg Med Chem, 2009).
≈ marks a conversion by molar mass, not a printed value. Calls of active or inactive are those of the source. The rule behind the calls is not given here.

Tests used:
[1] = tested on: DNA; experiment: Binding affinity to calf thymus DNA at a DNA-drug molar ratio of 5:1 after 24 hrs by UV spectroscopy; format: nucleic-acid assay; settings: Bos taurus
In short: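 Calf thymus DNA was prepared in 10 mM Tris–HCl pH 7.4. Compound (2 × 10⁻⁵ M, from an ethanol stock diluted with water) was mixed 1:1 by volume with the DNA solution at a 5:1 DNA-drug ratio. The mixture was rotated slowly for 24 h. UV absorbance area at maximal absorbance was compared (a24/a0), where 1 means no affinity and 0 means fully bound.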

[2] = Selectivity index, ratio of IC50 for human HeLa cells to IC50 for Trypanosoma cruzi Tulahuen 2 epimastigotes; format: toxicity, cell-based; settings: HeLa cells versus Trypanosoma cruzi Tulahuen 2 epimastigotes, read-out: Ratio IC50
In short: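 Selectivity index is the HeLa IC50 divided by the IC50 against T. cruzi Tulahuen 2 epimastigotes (5-day growth assay).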

[3] = tested on: Trypanosoma cruzi; experiment: Antitrypanosomal activity against Trypanosoma cruzi Tulahuen 2 epimastigotes after 5 days; format: functional, organism-based; settings: Tulahuen 2, 120 h
In short: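 T. cruzi Tulahuen 2 epimastigotes were grown axenically at 28 °C in BHI-tryptose with 5% FCS. Stationary-phase (5-day) cells were inoculated at 1 × 10⁶ cells/mL, with DMSO ≤0.4% final. Cultures ran 5 days with or without compound, first as a 25 µM screen and then at increasing concentrations. IC50 is the concentration halving this ratio.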

[4] = tested on: HeLa; experiment: Cytotoxicity against human HeLa cells after 24 hrs by MTT assay; format: cell-based
In short: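 HeLa cells were kept in DMEM with 10% FBS, penicillin and streptomycin at 37 °C and 5% CO2. Cells were seeded, and after 48 h compound was added at 4, 20 or 100 µM for 24 h. After PBS washes, cells got MTT at 0.5 mg/mL final for 4 h at 37 °C. Formazan was dissolved in isopropanol/HCl and read at 570 nm after blank subtraction. Survival is % of control, with ≥3 repeats of four samples each.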

[5] = tested on: L6; experiment: Cytotoxicity against rat L6 cells; format: cell-based
[6] = tested on: Plasmodium falciparum; experiment: Antiparasitic activity against Plasmodium falciparum K1; format: functional, organism-based
[7] = tested on: Onchocerca gutturosa; experiment: Antiparasitic activity against Onchocerca gutturosa assessed as inhibition of MTT formazan formation; format: functional; parameters: scale not given: the % may be the effect or the level left
[8] = tested on: Leishmania infantum; experiment: Antiparasitic activity against Leishmania infantum; format: functional, organism-based
[9] = tested on: Trypanosoma brucei rhodesiense; experiment: Antiparasitic activity against Trypanosoma brucei rhodesiense; format: functional, organism-based
[10] = tested on: Onchocerca gutturosa; experiment: Antiparasitic activity against Onchocerca gutturosa assessed as reduction in motility after 120 hrs; format: functional; parameters: scale not given: the % may be the effect or the level left
[11] = tested on: Leishmania donovani; experiment: Antiparasitic activity against Leishmania donovani; format: functional, organism-based

SMILES | Activity [1] | selectivity ratio [2] | IC50 [3] [µM] | IC50 [4] [µM] | IC50 [5] [µg/mL] | IC50 [6] [µg/mL] | Activity [7] [%] | IC50 [8] [µg/mL] | IC50 [9] [µg/mL] | Activity [10] [%] | Activity [11]
COc1ccc(NC(=S)c2c3n(c(=O)c4ccccc24)CCN3)cc1 | 0.8 | 1.7 | 12.3 | 22 | – | – | – | – | – | – | –
CC/C(=C(\c1ccccc1)c1ccc(OCCN(C)C)cc1)c1ccccc1 [TAMOXIFEN] | – | – | – | – | 4.9 (≈ 13.2 µM) | – | – | – | – | – | –
CC1CS(=O)(=O)CCN1/N=C/c1ccc([N+](=O)[O-])o1 (stereo not given) [NIFURTIMOX] | – | 1.5 | – | 12 | – | – | – | – | – | – | –
O=c1c2ccccc2c(C(=S)Nc2cccc3ccccc23)c2n1CCN2 | 0.8 | – | 25 | – | – | – | – | – | – | – | –
O=c1c2ccccc2c(C(=S)NCc2ccc(Cl)cc2)c2n1CCN2 | 0.8 | – | 35 | > 90 | – | – | – | – | – | – | –
O=c1c2ccccc2cc2n1CCN2 | 0.8 | – | > 25 | > 100 | > 100 | > 10 | 0 | > 20.7 | 1.2 (≈ 6.44 µM) | 14.29 | inactive
O=c1c2ccccc2c(C(=S)Nc2ccccc2)c2[nH]c3ccccc3n12 | 0.8 | 15 | 6.4 | 98 | > 22.8 | > 19.5 | – | > 19.5 | > 22.7 | – | inactive
CN1CCN(C(=S)Nc2ccc(Nc3ccc([N+](=O)[O-])cc3)cc2)CC1 [AMOCARZINE] | – | – | – | – | – | – | 48.57 | – | – | 85.71 | –
O=c1c2ccccc2c(C(=S)Nc2ccccn2)c2n1CCN2 | 0.8 | – | 30 | > 100 | – | – | – | – | – | – | –
O=c1c2ccccc2c(C(=S)Nc2ccccc2)c2n1CCN2 | 0.8 | > 33 | 3 | > 100 | – | – | – | – | – | – | –
O=c1c2ccccc2c(C(=S)Nc2ccc(Cl)cc2)c2n1CCN2 | 0.8 | > 180 | 0.5 | > 90 | > 22.8 | > 22.7 | – | > 22.7 | > 22.7 | – | inactive
Cc1ccc(C(=O)Nc2ccc(S(=O)(=O)O)c3cc(S(=O)(=O)O)cc(S(=O)(=O)O)c23)cc1NC(=O)c1cccc(NC(=O)Nc2cccc(C(=O)Nc3cc(C(=O)Nc4ccc(S(=O)(=O)O)c5cc(S(=O)(=O)O)cc(S(=O)(=O)O)c45)ccc3C)c2)c1 [SURAMIN] | – | – | – | – | – | – | – | – | 0.13 (≈ 0.1 µM) | – | –
O=c1c2ccccc2cc2[nH]c3ccccc3n12 | 0.85 | – | > 25 | > 100 | – | – | – | – | – | – | –
O=C(Nc1ccccc1)c1c2n(c(=O)c3ccccc13)CCN2 | 0.8 | – | 30 | > 100 | > 19.6 | > 19.5 | – | > 19.5 | > 19.5 | – | inactive
Cc1ccc(NC(=S)c2c3n(c(=O)c4ccccc24)CCN3)cc1 | 0.8 | > 100 | 1 | > 100 | – | – | – | – | – | – | –
CC(=O)N1CCn2c1c(C(=S)Nc1ccccc1)c1ccccc1c2=O | 0.8 | – | 43 | – | – | – | – | – | – | – | –
Cc1cccc(NC(=S)c2c3n(c(=O)c4ccccc24)CCN3)c1 | 0.8 | – | 20 | > 52.5 | – | – | – | – | – | – | –
